{"source": "ChEMBL document CHEMBL4364292", "about": "“Discovery of a Potent and Selective CCR4 Antagonist That Inhibits Treg Trafficking into the Tumor Microenvironment” (J Med Chem, 2019)", "key": {"[1]": {"biological_target": "T1, C-C chemokine receptor type 4 (Homo sapiens, UniProt P51679)", "T1 sequence (P51679 whole entry)": "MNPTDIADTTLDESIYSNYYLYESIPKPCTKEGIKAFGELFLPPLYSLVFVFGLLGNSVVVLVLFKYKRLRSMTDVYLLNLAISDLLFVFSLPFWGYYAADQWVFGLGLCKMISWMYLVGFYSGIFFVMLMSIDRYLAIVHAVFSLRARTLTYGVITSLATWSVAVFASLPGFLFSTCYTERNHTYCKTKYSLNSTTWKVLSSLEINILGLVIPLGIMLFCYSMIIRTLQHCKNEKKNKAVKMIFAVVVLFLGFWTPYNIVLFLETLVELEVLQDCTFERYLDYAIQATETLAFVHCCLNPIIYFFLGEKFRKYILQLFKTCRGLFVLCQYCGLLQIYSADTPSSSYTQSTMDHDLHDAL", "assay": "Antagonist activity at human CCR4 expressed in rat chem-5 cells assessed as inhibition of CCL22-induced calcium flux measured at 2.5 secs time interval for 45 secs by fluorescence assay", "type": "functional, cell-based", "how_it_was_run": "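Calcium flux functional readout of CCR4 antagonism, run without serum; IC50 reported.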"}, "[2]": {"assay": "Stability in human hepatocytes assessed as compound remaining incubated for 60 mins under shaking condition by LC-MS/MS analysis", "type": "ADME, cell-based, Hepatocyte", "settings": "read-out: Stability", "how_it_was_run": "(§1)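 Human and rat hepatocytes exposed to compound; percent parent remaining reported.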"}, "[3]": {"assay": "Stability in rat hepatocytes assessed as compound remaining incubated for 60 mins under shaking condition by LC-MS/MS analysis", "type": "ADME, cell-based, Hepatocyte", "settings": "read-out: Stability", "how_it_was_run": "as §1"}, "[4]": {"assay": "Hepatic clearance in rat at 0.5 mg/kg, iv", "type": "ADME, organism-based", "settings": "in vivo"}, "[5]": {"assay": "AUCinfinity in rat at 0.5 mg/kg, iv", "type": "ADME, organism-based", "set-up": "dose 0.5 mg/kg, route intravenous, time infinity", "settings": "in vivo"}, "[6]": {"assay": "Bioavailability in rat", "type": "ADME, organism-based", "settings": "in vivo"}, "[7]": {"assay": "Half-life in mouse", "type": "ADME, organism-based", "settings": "in vivo"}, "[8]": {"assay": "Volume of distribution at steady state in mouse", "type": "ADME, organism-based", "settings": "in vivo, read-out: Vdss"}, "[9]": {"assay": "Clearance in mouse", "type": "ADME, organism-based", "settings": "in vivo"}, "[10]": {"assay": "Bioavailability in mouse", "type": "ADME, organism-based", "settings": "in vivo"}}, "note": "pIC50: −log10 of the molar value."}
{"smiles": "Cc1nn([C@H](C)c2ccc(Cl)cc2Cl)c2nc(N3CC[C@H](N4CCC[C@H]4CCS(C)(=O)=O)[C@H](C)C3)cnc12", "values": [{"measurement": "pIC50", "setting": "[1]", "value": 6.98}]}
{"smiles": "C[C@@H]1CC(c2cnc3c(C#N)nn([C@H](C)c4ccc(Cl)cc4Cl)c3n2)=CC[C@@H]1N1CCC[C@H]1CN", "values": [{"measurement": "remaining at 1 h", "setting": "[2]", "value": 100, "unit": "%"}, {"measurement": "pIC50", "setting": "[1]", "value": 6.64}, {"measurement": "remaining at 1 h", "setting": "[3]", "value": 100, "unit": "%"}]}
{"smiles": "Cc1nn([C@H](C)c2ccc(Cl)cc2Cl)c2nc(N3CC[C@H](N4CCC[C@@H]4C)[C@H](C)C3)cnc12", "values": [{"measurement": "pIC50", "setting": "[1]", "value": 6.76}]}
{"smiles": "Cc1nn([C@H](C)c2ccc(Cl)cc2Cl)c2nc(N3CC[C@H](N4CCC[C@H]4C(N)=O)[C@H](C)C3)cnc12", "values": [{"measurement": "pIC50", "setting": "[1]", "value": 6.77}]}
{"smiles": "Cc1nn([C@H](C)c2ccc(Cl)cc2Cl)c2nc(N3CC[C@H](N4CCC[C@H]4CCC(N)=O)[C@H](C)C3)cnc12", "values": [{"measurement": "pIC50", "setting": "[1]", "value": 7.43}]}
{"smiles": "Cc1nn([C@H](C)c2ccc(Cl)cc2Cl)c2nc(N3CC[C@H](N4CCCCC4)[C@H](C)C3)cnc12", "values": [{"measurement": "pIC50", "setting": "[1]", "value": 7.38}]}
{"smiles": "CC1CN(c2cnc3c(C(N)=O)nn(C(C)c4ccc(Cl)cc4Cl)c3n2)CCC1N1CCCCC1", "note": "(stereo unspecified)", "values": [{"measurement": "CLH", "setting": "[4]", "value": 101.7, "unit": "mL/min/kg"}, {"measurement": "AUC(0-inf)", "setting": "[5]", "value": 82, "unit": "ng·h/mL"}, {"measurement": "pIC50", "setting": "[1]", "value": 6.64}]}
{"smiles": "CC1CN(c2cnc3c(C(F)(F)F)nn(C(C)c4ccc(Cl)cc4Cl)c3n2)CCC1N1CCCCC1", "note": "(stereo unspecified)", "values": [{"measurement": "CLH", "setting": "[4]", "value": 56.7, "unit": "mL/min/kg"}, {"measurement": "AUC(0-inf)", "setting": "[5]", "value": 148, "unit": "ng·h/mL"}, {"measurement": "pIC50", "setting": "[1]", "value": 6.08}]}
{"smiles": "Cc1nn([C@H](C)c2ccc(Cl)cc2Cl)c2nc(N3CC[C@H](N4CCC[C@H]4C)[C@H](C)C3)cnc12", "values": [{"measurement": "pIC50", "setting": "[1]", "value": 7.33}]}
{"smiles": "Cc1nn([C@H](C)c2ccc(Cl)cc2Cl)c2nc(N3CC[C@@H](N4CCCCC4)[C@@H](C)C3)cnc12", "values": [{"measurement": "pIC50", "setting": "[1]", "value": 6.10}]}
{"smiles": "CC1CN(c2cnc3cnn(C(C)c4ccc(Cl)cc4Cl)c3n2)CCC1N1CCCCC1", "note": "(stereo unspecified)", "values": [{"measurement": "CLH", "setting": "[4]", "value": 121.7, "unit": "mL/min/kg"}, {"measurement": "AUC(0-inf)", "setting": "[5]", "value": 68, "unit": "ng·h/mL"}, {"measurement": "pIC50", "setting": "[1]", "value": 6.62}]}
{"smiles": "C[C@@H](Nc1cncc(C2=CCN(C(=O)[C@H]3CCCCN3)CC2)n1)c1ccc(Cl)cc1Cl", "values": [{"measurement": "bioavailability", "setting": "[6]", "value": 7, "unit": "%"}, {"measurement": "pIC50", "setting": "[1]", "value": 7.27}]}
{"smiles": "CC1CN(c2cnc3c(C#N)nn(C(C)c4ccc(Cl)cc4Cl)c3n2)CCC1N1CCCCC1", "note": "(stereo unspecified)", "values": [{"measurement": "CLH", "setting": "[4]", "value": 101.7, "unit": "mL/min/kg"}, {"measurement": "AUC(0-inf)", "setting": "[5]", "value": 82, "unit": "ng·h/mL"}, {"measurement": "pIC50", "setting": "[1]", "value": 6.60}]}
{"smiles": "C[C@@H]1CC(c2cnc3c(C#N)nn([C@H](C)c4ccc(Cl)cc4Cl)c3n2)=CC[C@@H]1N1CCC[C@H]1C", "values": [{"measurement": "half-life", "setting": "[7]", "value": 30.3, "unit": "h"}, {"measurement": "remaining at 1 h", "setting": "[2]", "value": 86, "unit": "%"}, {"measurement": "Vd", "setting": "[8]", "value": 4.9, "unit": "L/kg"}, {"measurement": "clearance", "setting": "[9]", "value": 1.17, "unit": "mL/min/kg"}, {"measurement": "pIC50", "setting": "[1]", "value": 7.47}, {"measurement": "remaining at 1 h", "setting": "[3]", "value": 72, "unit": "%"}, {"measurement": "bioavailability", "setting": "[10]", "value": 27, "unit": "%"}]}
